Experimental data published in the EternaBench riboswitch data.

Tested on: MS2 coat protein
Assay: apparent Kd, MS2 coat protein; higher = weaker binding; RNA-MaP array; FMN 200 µM where present
Outline: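 Apparent Kd: the median of filtered binding-curve fits from single clusters. Designs were transcribed on Illumina sequencing-chip clusters by stalled E. coli RNA polymerase and titrated with SNAP-549-labelled MS2 coat protein from 0.7 or 1.5 nM, doubling to 3 µM, in 100 mM Tris-HCl pH 7.5, 80 mM KCl, 4 mM MgCl2, BSA, DTT, yeast tRNA and Tween-20. Each series ran without and then with constant ligand, and green signal was normalised to red-channel RNA signal and control-cluster median Fmax.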

[1] = designed as: OFF switch for flavin mononucleotide, no ligand
[2] = ligand present: flavin mononucleotide, designed as: OFF switch for flavin mononucleotide
[3] = designed as: ON switch for flavin mononucleotide, no ligand
[4] = ligand present: flavin mononucleotide, designed as: ON switch for flavin mononucleotide

| Sequence | apparent Kd [1] [µM] | apparent Kd [2] [µM] | apparent Kd [3] [µM] | apparent Kd [4] [µM] |
| --- | --- | --- | --- | --- |
| AGUUCACAUGAGGAUCACCCAUGUCAGGAUAUCGACUGAACAGCUUCGGCUGUUCAGUCGAGAAGGGACAAUUA | 0.0466 | 0.104 | – | – |
| AGUUUUGUACAUGAGGAUCACCCAUGUUAAUAUGUGGUAGUCAGAAGGCAUUGUUAGUGUUUAUAUGAGGAUAUGAUUAGGCAG | – | – | 0.0466 | 0.0246 |
| AGUUUUUAUGUCAGGAUAUCAGUAGGUCUCCCGGAUGAGAAGGGACAUGAGGAUCACCCAUGUAACCAAAGAGC | 0.0156 | 0.0185 | – | – |
| AUAAAACAUGAGGAUCACCCAUGUAAAAAUAUGGGAGGAUAUGCGAAAUAAAAUAAAUAAGCAGAAGGCCUAAAAA | – | – | 0.0504 | 0.0237 |
| AUAAAACAUGAGGAUCACCCAUGUCAACAAAGUCGAGGAUAUGGGCAAAUAAAAUAAGAACCAGAAGGCGAAUAUU | – | – | 0.223 | 0.048 |
| AUAAAUCAUGUAGGAUAUGCGUGGCGAAGCUAUGCAGAAGGACAUGAGGAUCACCCAUGUCAUUCCGUCUGCGUACAGACGGAA | 0.0345 | 0.308 | – | – |
| AUAAAUGAUGAGGAUAUCACUAGCGAUAGCUAGUGAGAAGGCAUCACAUGAGGAUCACCCAUGUGCUCCAAUAA | 0.115 | 0.486 | – | – |
| AUAAGCUCGUCAGGAUAUACAACACUGUGUAAGCAGUGUGGUAUGAUCACAUGAGGAUCACCCAUGUAGAAGGGACGAGCUUAU | 0.00633 | 0.0434 | – | – |
| AUAAUGAGAGGAUAUACAUGAGGAUCACCCAUGUUUUUAUCACGUCGUGCUCCAUUACGUAGAAGGCUCAUUUA | 0.0363 | 0.0537 | – | – |
| AUAAUGCGAGGAUAUACAUGAGGAUCACCCAUGUAAUUCAAUCGGAGAGCCACAUUUCGUAGAAGGUGCAUUAA | 0.0157 | 0.0214 | – | – |
| AUAAUGCGAGGAUAUACAUGAGGAUCACCCAUGUAAUUCCAUCGGAGAGCCACAUUUCGUAGAAGGUGCAUUUA | 0.0154 | 0.0154 | – | – |
| AUAAUUUUAUAUAUCAUUUUAAUCAGAAGGCAUAACAUGAGGAUCACCCAUGUAAAUUAUUGUUAUGAGGAUAUGAUUUGGUUA | 0.0203 | 0.0722 | – | – |
| AUAAUUUUAUUUUUCCCAAGAAUCAGAAGGCAUUACAUGAGGAUCACCCAUGUUUUGGAUAGUAAUGAGGAUAUGAUAUGGUUA | 0.0102 | 0.0235 | – | – |
| AUACGGAGGGAGAAGGGCUAGGAGGUCCAGCUUAUGUGUGUUGCAACAUGAGGAUCACCCAUGUAGCAGGAUAUCCCUUGUACA | 0.0429 | 0.231 | – | – |
| AUACUAAAUGAAGGAUAUCUAAGCAUACACCUGAGAGAAGGUCAUUUUGACAUGAGGAUCACCCAUGUUGUGGUUAAUGGGUUA | 0.237 | 0.225 | – | – |
| AUAGCAACAUGAGGAUCACCCAUGUAGGAUAUCGCUAUUGUAAUCAUGAAACAUGAUUACAAUAGCGAGAAGGACAUAUGCUAG | 0.0115 | 0.0123 | – | – |
| AUAGUGCGCGAGAAGGACGUACCACAUGAGGAUCACCCAUGUGUGGUACGUAGGAUAUUGCACAUGAGGAUCACCCAUGUGGAU | – | – | 0.0195 | 0.0346 |
| AUAUAACAUGAGGAUCACCCAUGUCAACAAAGUCGAGGAUAUGGGCAAAUAAAAUAAGAACCAGAAGGCGAAUAAU | – | – | 0.291 | 0.0519 |
| AUAUAAUAUCAGGAUAUGACUAGCCUCGGCUAGUCAGAAGGGAUGACAUGAGGAUCACCCAUGUGAUCAUAUAU | 0.0328 | 0.156 | – | – |
| AUAUAGAUGGUCAGGAUAUGCUAGUGGUAACAGUAGCAGAAGGGACAUGAGGAUCACCCAUGUGGAUACUGCUC | 0.0239 | 0.0936 | – | – |
| AUAUAUACAAAGUUACAUGAGGAUCACCCAUGUUUAUUGGGAAGAAGGGUAACAUUAUUAGAUGUAUAGGAUAUUUCACGAUUG | – | – | 0.513 | 0.32 |
| AUAUAUAUAUAGAAGGUGCCAGCGAGAGCUGCACAUGAGGAUCACCCAUGUUGUCGGUGACGACGCAAGGAUAUAUAUAUAUAU | – | – | 0.034 | 0.0154 |
| AUAUCCCGAGGAUAUACAUGAGGAUCACCCAUGUCGGGCCUCUGGCCUAAGGCCGAAAGUAGAAGGUGGGUUUC | 0.177 | 0.25 | – | – |
| AUAUCUCUAUUAGUUCCAAUACGAACAUGAGGAUCACCCAUGUAGGAUAUGCUAGAAGUUGUGUUGCAGAAGGACAAGUACCUU | 0.0118 | 0.0111 | – | – |
| AUAUGGGCCCAGAAGGUGCCAGCGAGAGCUGCACAUGAGGAUCACCCAUGUUGUCGGUGACGACGCAAGGAUAUGGGCCCAUAU | – | – | 0.0221 | 0.00626 |
| AUAUUAAGUGUGAGGAUAUGCUGGUCCUUGGAUCAGCAGAAGGCACAUGAGGAUCACCCAUGUAAUAUAUUUAA | 0.102 | 0.306 | – | – |
| AUAUUGUGAGGAUAUCAGGUGUGCUAGCGUACUGGUACAUCUGAGAAGGCACAUGAGGAUCACCCAUGUUUCUU | 0.0156 | 0.0396 | – | – |
| AUAUUGUGAGGAUAUGAACUUAGUAUCGAAAGAUACUAUGUUCAGAAGGCACAUGAGGAUCACCCAUGUUUCUC | 0.0817 | 0.569 | – | – |

| Sequence | apparent Kd [1] [µM] | apparent Kd [2] [µM] | apparent Kd [3] [µM] | apparent Kd [4] [µM] |
| --- | --- | --- | --- | --- |
| AUAUUUAUUUAGAAGGACAUGAGGAUCACCCAUGUCGCUGGGCGCGGGAAACCGUGCCCGGCCAUGUAGGAUAUAGAUAGAUAU | 0.00878 | 0.00988 | – | – |
| AUAUUUGUUUAGAAGGACAUGAGGAUCACCCAUGUCGCUGGGCGCGGGAAACCGUGCGCGGCCAUGUAGGAUAUAGGGAGAUAU | 0.0387 | 0.0243 | – | – |
| AUCACCUCGUCAGGAUAUACGUCACUGCGUCAGCAGUGUGGUAAGAUCACAUGAGGAUCACCCAUGUAGAAGGGACGAGCUGAU | 0.0146 | 0.268 | – | – |
| AUCAGCACGUCAGGAUAUACGUCACUGCGUCAGCAGUGUGGUAAGAUCACAUGAGGAUCACCCAUGUAGAAGGGACGAGCUGAU | 0.0141 | 0.317 | – | – |
| AUCAGCACGUGAGGAUAUGCGUUACUGCGAAAGCAGUACGGUAAGAUCACAUGAGGAUCACCCAUGUAGAAGGCACGAGCUGAU | 0.0166 | 0.0369 | – | – |
| AUCAGCUCGCCAGGAUAUACGUCACUGCGUCAGCAGUGUGGUAAGAUCACAUGAGGAUCACCCAUGUAGAAGGGACGAGCUGAU | 0.0103 | 0.0692 | – | – |
| AUCAGCUCGUCAGGAUAUACGUCACUGCGUCAGCAGUGUGGUAAGAUCACAUGAGGAUCACCCAUGUAGAAGGGACGAGUUGAU | 0.0136 | 0.31 | – | – |
| AUCAGCUCGUCAGGAUAUACGUCACUGCGUCAGCAGUGUGGUGAGAUCACAUGAGGAUCACCCAUGUAGAAGGGACGAGCUGAU | 0.376 | 0.3 | – | – |
| AUCAGCUUGACAGGAUAUACAUGUCAGCGAAAGCUGACUAUCUUAAUAACAUGAGGAUCACCCAUGUAGAAGGGUCGAGCUGAU | 0.0169 | 0.0264 | – | – |
| AUCAGCUUGUCAGGAUAUACGUCACUGCGUCAGCAGUGUGGUAAGAUCACAUGAGGAUCACCCAUGUAGAAGGGACGAGCUGAU | 0.0129 | 0.321 | – | – |
| AUCAUCCUAGGAUAUACAUGGAUAUACAUUCAUGUGGACCUACAUGAGGAUCACCCAUGUAGAAGGAGGAUGAU | 0.0334 | 0.0888 | – | – |
| AUCAUGAGAGGAUAUACAUGAGGAUCACCCAUGUGGUAAACACCAUGAGCUCAUUUACGUAGAAGGCUCAUUUG | 0.0276 | 0.0611 | – | – |
| AUCCAGGUAACAUGAGGAUCACCCAUGUUCCUUCGCUCUGGCGAGGAUAUGAAGGGAUUGUCCCAUCAGAAGGCGCAUGGGUGC | – | – | 0.0467 | 0.0575 |
| AUCCGACAUGAGGAUCACCCAUGUCAGGAUAUGGACUGACACCCAAAGGGUGGAGGAACCAGAAGGGACUGGGC | 0.036 | 0.0681 | – | – |
| AUCCGGCGUGUAGGAUAUGGAAAAGAUUAGAAACCAGAAGGACAUGAGGAUCACCCAUGUACAUGUAAACAGUCAUCACCGGAA | 0.0122 | 0.0351 | – | – |
| AUCCGGCGUGUAGGAUAUGGAUCCGAUUAGGAUCCAGAAGGACAUGAGGAUCACCCAUGUACAUGUAAACAGUCAUCACCGGAU | 0.00659 | 0.014 | – | – |
| AUCCUGCGAGGAUAUACAUAAUUUUUUUCGUUUUGACUCGAACAUGAGGAUCACCCAUGUAGAAGGUGCUACAC | 0.0337 | 0.0301 | – | – |
| AUCCUGCGAGGAUAUACAUAGUUUUUUUCGUUUUGUCUCGAACAUGAGGAUCACCCAUGUAGAAGGUGCUUCAC | 0.0715 | 0.0669 | – | – |
| AUCGUGCAGCUUUGCUGUACGAGUACAUGAGGAUCACCCAUGUAGGAUAUGGUACGCUUUGCGUGCUAGAAGGAUAUGCGAUUG | 0.0438 | 0.0461 | – | – |
| AUCGUGUUAGGAUAUACACGACGCUGGGUAGCUAGCGGAGGGUAGAAGGGACAUGAGGAUCACCCAUGUUCGGG | 0.157 | 0.282 | – | – |
| AUCUAAGAAUUAAUUGUGACAGUGAGAAGGCUAUAGUAUGUGACCGACAUGAGGAUCACCCAUGUAGAGGAUAUCACUUGCUAC | 0.0718 | 0.335 | – | – |
| AUCUUCGGAGGAUAUUCUCCGUCACACAUGAGGAUCACCCAUGUCAUUCGAAUGGGUUCGGAAGAAGGUCGAAGGU | 0.236 | 0.171 | – | – |
| AUGACAUGCACAGGAUAUUAGGCGCAGUACAGAUAAGAAGGGUGGAUCAGCAUACAUGAGGAUCACCCAUGUUGUUGUAACAUG | – | – | 0.35 | 0.183 |
| AUGAGCAACACAGGAUAUCUACGUGACAGAGCGAGAGAAGGGUGGGCCCAUGACUUACAUGAGGAUCACCCAUGUAGCUCCAAA | – | – | 0.0399 | 0.0972 |
| AUGAGCUCGUCAGGAUAUACGUCACUGCGUCAGCAGUGUGGUAAGAUCACAUGAGGAUCACCCAUGUAGAAGGGACGAGCUGAU | 0.0146 | 0.307 | – | – |
| AUGAGGUUAGGAUAUACAUGAGGAUCACCCAUGUUGAAAGGUUAGGUAGGCGGAGCUGGUAGAAGGAACGGAGC | 0.0397 | 0.0318 | – | – |
| AUGAGUAAAGCAGGAUAUCUAUUGUCUCUGUAACAUGAGGAUCACCCAUGUAGAGAAGGGCUAAUUCUUACUCUUCGGAGUUGA | 0.0105 | 0.0101 | – | – |
